Among the data in ChEMBL document CHEMBL4118021, “Studies of TAK1-centered polypharmacology with novel covalent TAK1 inhibitors” (Bioorg Med Chem, 2017) are Activity and inhibition values, retold here.

SMILES strings stand for the structures. The source made the active and inactive calls. The calls are words filed in the database; no cut-off is given here.

For test [1], the target named is Medium-chain specific acyl-CoA dehydrogenase, mitochondrial (Homo sapiens) (UniProt P11310). The experiment in a line: Binding affinity to ACADM in human NCI-H23 cells at 1 uM by mass spectrometry based pull down assay. It counts as cell-based. An outline of the steps: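 NCI-H23 or NCI-H358 cells were grown and lysed. Lysates were incubated overnight at 4 °C with 1 μM biotinylated covalent probe or DMSO, then pulled down on streptavidin beads. Proteins were run on polyacrylamide gels and stained with Coomassie. Bands were excised, digested and identified by mass spectrometry.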

Test [2] addresses Tubulin alpha-4A chain (Homo sapiens) (UniProt P68366). The experiment in a line: Binding affinity to TUBA4A in human NCI-H23 cells at 1 uM by mass spectrometry based pull down assay. The test is classed as cell-based.
Test [3] concerns the target Arginine--tRNA ligase, cytoplasmic (Homo sapiens) (UniProt P54136). The experiment in a line: Binding affinity to RARS in human NCI-H23 cells at 1 uM by mass spectrometry based pull down assay. The test is classed as cell-based.
Test [4] concerns the target Thioredoxin-like protein 1 (Homo sapiens) (UniProt O43396). The experiment in a line: Binding affinity to TXNL1 in human NCI-H23 cells at 1 uM by mass spectrometry based pull down assay. The test is classed as cell-based.
In test [5] the target is Glyoxylate reductase/hydroxypyruvate reductase (Homo sapiens) (UniProt Q9UBQ7). The experiment in a line: Binding affinity to GRHPR in human NCI-H23 cells at 1 uM by mass spectrometry based pull down assay. It counts as cell-based.
The target of test [6] is 80S Ribosome (Homo sapiens) (UniProt P08865+P42677+P62753+P15880+P23396+P61247+P62701+P22090+P46782+P62081+P62241+P46781+P46783+P62280+P25398+P62277+P62263+P62841+P62244+P62249+P08708+P62269+P39019+P60866+P63220+P62266+P62847+P62851+P62854+P62979+P62857+P62273+P62861+P39023+P36578+P46777+Q02878+P18124+P62424+P62917+P32969+P27635+P62906+P62913+P30050+P26373+P40429+P50914+P61313+P18621+Q07020+Q02543+P84098+P46778+P35268+P62829+P62750+P83731+P61254+P61353+P46776+P46779+P47914+P62888+P62899+P62910+P49207+P42766+P18077+Q9Y3U8+P83881+P61927+P61513+P63173+P62891+P62945+P05388+P05386). The experiment in a line: Binding affinity to RPL10 in human NCI-H23 cells at 1 uM by mass spectrometry based pull down assay. The test is classed as cell-based.

The target of test [7] is Reticulon-4 (Homo sapiens) (UniProt Q9NQC3). The experiment in a line: Binding affinity to RTN4 in human NCI-H23 cells at 1 uM by mass spectrometry based pull down assay. It counts as cell-based.
Test [8] deals with Dual specificity mitogen-activated protein kinase kinase 1 (Homo sapiens) (UniProt Q02750). The experiment in a line: Binding affinity to MAP2K1 in human NCI-H23 cells at 1 uM by mass spectrometry based pull down assay. It counts as cell-based.
Test [9] addresses Phosphoinositide 3-kinase regulatory subunit 4 (Homo sapiens) (UniProt Q99570). The experiment in a line: Binding affinity to PIK3R4 in human NCI-H358 cells at 1 uM by mass spectrometry based pull down assay. It counts as cell-based.
Test [10] concerns the target MAP kinase-activated protein kinase 5 (Homo sapiens) (UniProt Q8IW41). The experiment in a line: Binding affinity to MAPKAPK5 in human NCI-H358 cells at 1 uM by mass spectrometry based pull down assay. The test is classed as cell-based.
Test [11] concerns the target Kelch-like ECH-associated protein 1 (Homo sapiens) (UniProt Q14145). The experiment in a line: Binding affinity to KEAP1 in human NCI-H358 cells at 1 uM by mass spectrometry based pull down assay. The test is classed as cell-based.
The target in test [12] is Thioredoxin-related transmembrane protein 1 (Homo sapiens) (UniProt Q9H3N1). The experiment in a line: Binding affinity to TMX1 in human NCI-H358 cells at 1 uM by mass spectrometry based pull down assay. It counts as cell-based.
In test [13] the target is Isoleucine--tRNA ligase, cytoplasmic (Homo sapiens) (UniProt P41252). The experiment in a line: Binding affinity to IARS in human NCI-H358 cells at 1 uM by mass spectrometry based pull down assay. It counts as cell-based.
For test [14], the target named is Protein diaphanous homolog 1 (Homo sapiens) (UniProt O60610). The experiment in a line: Binding affinity to DIAPH1 in human NCI-H358 cells at 1 uM by mass spectrometry based pull down assay. It counts as cell-based.
For test [15], the target named is Pyrroline-5-carboxylate reductase 1, mitochondrial (Homo sapiens) (UniProt P32322). The experiment in a line: Binding affinity to PYCR1 in human NCI-H358 cells at 1 uM by mass spectrometry based pull down assay. It counts as cell-based.
Test [16] addresses Eukaryotic translation initiation factor 2-alpha kinase 3 (Homo sapiens) (UniProt Q9NZJ5). The experiment in a line: Inhibition of PEK in human SKCO1 cells at 1 uM after 4 hrs using biotin labeled DLKPSNIFFTMDDVVK probe by mass-spectrometric analysis relative to control. The test is classed as cell-based.
For test [17], the target named is T1, Serine/threonine-protein kinase D2 (Homo sapiens) (UniProt Q9BZL6).
T1 sequence (whole entry): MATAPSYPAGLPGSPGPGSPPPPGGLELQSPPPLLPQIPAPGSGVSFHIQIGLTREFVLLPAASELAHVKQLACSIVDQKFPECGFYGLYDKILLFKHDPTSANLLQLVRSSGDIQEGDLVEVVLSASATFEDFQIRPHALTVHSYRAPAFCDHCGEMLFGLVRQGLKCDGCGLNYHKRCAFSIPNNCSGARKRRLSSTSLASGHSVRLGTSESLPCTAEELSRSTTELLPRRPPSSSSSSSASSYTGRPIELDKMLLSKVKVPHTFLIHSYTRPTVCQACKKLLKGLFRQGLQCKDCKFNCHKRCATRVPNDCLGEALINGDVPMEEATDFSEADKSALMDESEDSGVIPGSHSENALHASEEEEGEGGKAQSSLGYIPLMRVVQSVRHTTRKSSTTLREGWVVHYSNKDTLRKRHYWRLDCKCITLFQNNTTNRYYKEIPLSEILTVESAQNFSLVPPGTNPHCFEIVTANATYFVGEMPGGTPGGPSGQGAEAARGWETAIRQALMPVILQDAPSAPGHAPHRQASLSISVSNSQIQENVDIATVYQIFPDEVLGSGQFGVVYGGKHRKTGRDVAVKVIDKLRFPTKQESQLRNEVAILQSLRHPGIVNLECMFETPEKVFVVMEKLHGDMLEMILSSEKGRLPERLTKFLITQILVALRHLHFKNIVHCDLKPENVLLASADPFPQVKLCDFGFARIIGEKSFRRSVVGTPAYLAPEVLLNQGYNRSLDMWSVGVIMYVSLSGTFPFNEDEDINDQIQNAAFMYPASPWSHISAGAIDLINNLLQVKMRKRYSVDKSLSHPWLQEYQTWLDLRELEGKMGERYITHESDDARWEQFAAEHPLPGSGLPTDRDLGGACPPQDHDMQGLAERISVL
The experiment in a line: Inhibition of human PRKD2 (519 to 838 residues) expressed in bacterial expression system assessed as enzyme activity at 10 uM by KINOMEScan assay relative to control. Details: scale not given: the % may be the effect or the level left. An outline of the steps:
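In vitro ATP-site competition binding assay across a panel of 456 kinases, with compound tested at 1 and 10 μM.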

Chain of Tubulin alpha-4A chain (Homo sapiens) (P68366 whole entry, looked up): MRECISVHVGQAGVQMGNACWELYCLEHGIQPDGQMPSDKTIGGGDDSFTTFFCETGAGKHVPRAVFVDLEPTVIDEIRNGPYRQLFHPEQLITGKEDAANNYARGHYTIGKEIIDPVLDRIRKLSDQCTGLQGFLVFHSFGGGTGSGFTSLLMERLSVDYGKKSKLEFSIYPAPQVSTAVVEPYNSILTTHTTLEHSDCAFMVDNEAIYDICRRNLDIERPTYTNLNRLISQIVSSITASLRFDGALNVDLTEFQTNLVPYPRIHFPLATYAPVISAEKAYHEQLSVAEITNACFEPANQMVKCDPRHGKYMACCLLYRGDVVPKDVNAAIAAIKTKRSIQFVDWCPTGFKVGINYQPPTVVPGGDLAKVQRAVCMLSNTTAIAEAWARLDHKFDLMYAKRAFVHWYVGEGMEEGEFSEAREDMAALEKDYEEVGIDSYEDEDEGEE
Chain of MAP kinase-activated protein kinase 5 (Homo sapiens) (Q8IW41 whole entry): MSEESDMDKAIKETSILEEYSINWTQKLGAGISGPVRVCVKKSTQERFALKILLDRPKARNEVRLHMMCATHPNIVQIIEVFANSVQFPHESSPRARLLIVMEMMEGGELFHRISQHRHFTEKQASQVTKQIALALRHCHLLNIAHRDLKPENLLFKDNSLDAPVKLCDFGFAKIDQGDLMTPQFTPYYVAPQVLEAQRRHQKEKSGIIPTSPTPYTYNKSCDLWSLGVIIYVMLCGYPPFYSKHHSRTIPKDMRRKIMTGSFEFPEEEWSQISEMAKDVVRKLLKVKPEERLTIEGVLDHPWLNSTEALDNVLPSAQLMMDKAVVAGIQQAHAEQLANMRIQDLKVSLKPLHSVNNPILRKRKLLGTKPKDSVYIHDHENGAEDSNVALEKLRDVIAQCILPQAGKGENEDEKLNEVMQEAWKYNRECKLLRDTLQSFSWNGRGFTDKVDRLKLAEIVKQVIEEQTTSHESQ
Chain of Eukaryotic translation initiation factor 2-alpha kinase 3 (Homo sapiens) (Q9NZJ5 whole entry): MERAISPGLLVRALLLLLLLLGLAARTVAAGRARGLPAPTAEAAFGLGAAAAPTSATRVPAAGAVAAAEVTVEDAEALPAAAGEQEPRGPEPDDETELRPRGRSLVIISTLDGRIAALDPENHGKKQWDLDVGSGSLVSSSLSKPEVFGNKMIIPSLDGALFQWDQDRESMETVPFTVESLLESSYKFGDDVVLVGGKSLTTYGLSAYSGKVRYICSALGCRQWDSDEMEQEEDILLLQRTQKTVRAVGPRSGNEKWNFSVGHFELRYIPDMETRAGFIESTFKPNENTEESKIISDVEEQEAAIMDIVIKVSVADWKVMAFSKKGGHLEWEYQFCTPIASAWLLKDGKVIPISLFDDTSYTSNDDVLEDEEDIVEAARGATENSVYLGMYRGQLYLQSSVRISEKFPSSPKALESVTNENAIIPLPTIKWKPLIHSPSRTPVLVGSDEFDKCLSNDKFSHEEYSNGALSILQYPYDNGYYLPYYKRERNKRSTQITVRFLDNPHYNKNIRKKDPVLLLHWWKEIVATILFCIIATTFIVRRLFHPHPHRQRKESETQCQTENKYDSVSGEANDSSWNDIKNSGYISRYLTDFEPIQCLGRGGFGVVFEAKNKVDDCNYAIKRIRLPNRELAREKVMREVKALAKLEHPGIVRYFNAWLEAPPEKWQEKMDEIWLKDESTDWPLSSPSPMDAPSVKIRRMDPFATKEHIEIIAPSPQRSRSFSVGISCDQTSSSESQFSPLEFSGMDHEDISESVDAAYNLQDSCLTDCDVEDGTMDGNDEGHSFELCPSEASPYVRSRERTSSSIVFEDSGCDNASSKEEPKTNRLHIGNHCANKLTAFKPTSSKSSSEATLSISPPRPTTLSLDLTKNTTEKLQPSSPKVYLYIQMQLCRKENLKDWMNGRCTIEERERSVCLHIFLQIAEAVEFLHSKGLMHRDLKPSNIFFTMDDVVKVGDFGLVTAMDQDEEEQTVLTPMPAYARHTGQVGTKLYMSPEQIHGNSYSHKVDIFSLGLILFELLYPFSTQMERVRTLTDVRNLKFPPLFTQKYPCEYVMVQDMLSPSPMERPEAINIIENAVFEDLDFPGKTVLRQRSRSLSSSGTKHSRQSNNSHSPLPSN
Chain of Kelch-like ECH-associated protein 1 (Homo sapiens) (Q14145 whole entry): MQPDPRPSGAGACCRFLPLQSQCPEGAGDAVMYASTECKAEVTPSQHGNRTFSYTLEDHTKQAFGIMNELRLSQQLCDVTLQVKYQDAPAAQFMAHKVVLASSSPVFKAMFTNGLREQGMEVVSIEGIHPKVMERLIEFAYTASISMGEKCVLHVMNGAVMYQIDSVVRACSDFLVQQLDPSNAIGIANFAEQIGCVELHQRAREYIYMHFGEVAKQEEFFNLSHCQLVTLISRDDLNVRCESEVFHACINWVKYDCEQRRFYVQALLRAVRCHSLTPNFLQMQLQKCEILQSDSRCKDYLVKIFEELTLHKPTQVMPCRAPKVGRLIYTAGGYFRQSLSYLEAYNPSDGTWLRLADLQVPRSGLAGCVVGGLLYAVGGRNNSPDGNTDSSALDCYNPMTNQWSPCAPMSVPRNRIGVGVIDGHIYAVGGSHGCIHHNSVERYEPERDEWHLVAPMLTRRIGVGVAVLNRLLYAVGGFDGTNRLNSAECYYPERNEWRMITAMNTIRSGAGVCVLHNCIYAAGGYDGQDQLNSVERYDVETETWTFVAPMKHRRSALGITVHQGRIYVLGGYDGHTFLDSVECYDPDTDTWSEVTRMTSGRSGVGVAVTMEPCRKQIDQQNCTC
Chain of Thioredoxin-related transmembrane protein 1 (Homo sapiens) (Q9H3N1 whole entry): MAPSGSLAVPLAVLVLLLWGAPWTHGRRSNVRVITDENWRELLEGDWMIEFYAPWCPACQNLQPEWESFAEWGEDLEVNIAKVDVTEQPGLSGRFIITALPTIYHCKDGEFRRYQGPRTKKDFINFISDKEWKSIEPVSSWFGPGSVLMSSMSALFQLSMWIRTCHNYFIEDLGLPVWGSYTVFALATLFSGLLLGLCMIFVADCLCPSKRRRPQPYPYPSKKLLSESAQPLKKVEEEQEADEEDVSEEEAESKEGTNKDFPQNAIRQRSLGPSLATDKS
Chain of Dual specificity mitogen-activated protein kinase kinase 1 (Homo sapiens) (Q02750 whole entry): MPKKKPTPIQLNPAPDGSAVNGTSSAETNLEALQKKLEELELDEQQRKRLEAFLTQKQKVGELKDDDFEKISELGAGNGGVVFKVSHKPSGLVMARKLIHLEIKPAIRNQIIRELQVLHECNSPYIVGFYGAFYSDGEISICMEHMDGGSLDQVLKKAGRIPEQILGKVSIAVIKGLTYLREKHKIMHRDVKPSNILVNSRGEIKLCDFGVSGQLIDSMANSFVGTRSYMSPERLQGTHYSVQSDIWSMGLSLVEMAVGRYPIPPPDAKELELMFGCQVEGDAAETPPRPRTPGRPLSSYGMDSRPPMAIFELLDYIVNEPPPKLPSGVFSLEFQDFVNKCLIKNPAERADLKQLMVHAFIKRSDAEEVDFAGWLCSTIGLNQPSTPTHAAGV
Chain of Pyrroline-5-carboxylate reductase 1, mitochondrial (Homo sapiens) (P32322 whole entry): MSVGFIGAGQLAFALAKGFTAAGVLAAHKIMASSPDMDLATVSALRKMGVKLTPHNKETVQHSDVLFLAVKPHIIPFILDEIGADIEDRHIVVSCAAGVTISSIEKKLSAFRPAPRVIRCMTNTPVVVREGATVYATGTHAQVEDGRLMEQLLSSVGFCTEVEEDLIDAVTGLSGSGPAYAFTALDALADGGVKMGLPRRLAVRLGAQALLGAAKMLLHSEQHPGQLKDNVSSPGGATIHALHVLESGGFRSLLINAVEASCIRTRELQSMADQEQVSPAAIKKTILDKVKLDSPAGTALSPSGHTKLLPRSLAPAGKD
Chain of Protein diaphanous homolog 1 (Homo sapiens) (O60610 whole entry): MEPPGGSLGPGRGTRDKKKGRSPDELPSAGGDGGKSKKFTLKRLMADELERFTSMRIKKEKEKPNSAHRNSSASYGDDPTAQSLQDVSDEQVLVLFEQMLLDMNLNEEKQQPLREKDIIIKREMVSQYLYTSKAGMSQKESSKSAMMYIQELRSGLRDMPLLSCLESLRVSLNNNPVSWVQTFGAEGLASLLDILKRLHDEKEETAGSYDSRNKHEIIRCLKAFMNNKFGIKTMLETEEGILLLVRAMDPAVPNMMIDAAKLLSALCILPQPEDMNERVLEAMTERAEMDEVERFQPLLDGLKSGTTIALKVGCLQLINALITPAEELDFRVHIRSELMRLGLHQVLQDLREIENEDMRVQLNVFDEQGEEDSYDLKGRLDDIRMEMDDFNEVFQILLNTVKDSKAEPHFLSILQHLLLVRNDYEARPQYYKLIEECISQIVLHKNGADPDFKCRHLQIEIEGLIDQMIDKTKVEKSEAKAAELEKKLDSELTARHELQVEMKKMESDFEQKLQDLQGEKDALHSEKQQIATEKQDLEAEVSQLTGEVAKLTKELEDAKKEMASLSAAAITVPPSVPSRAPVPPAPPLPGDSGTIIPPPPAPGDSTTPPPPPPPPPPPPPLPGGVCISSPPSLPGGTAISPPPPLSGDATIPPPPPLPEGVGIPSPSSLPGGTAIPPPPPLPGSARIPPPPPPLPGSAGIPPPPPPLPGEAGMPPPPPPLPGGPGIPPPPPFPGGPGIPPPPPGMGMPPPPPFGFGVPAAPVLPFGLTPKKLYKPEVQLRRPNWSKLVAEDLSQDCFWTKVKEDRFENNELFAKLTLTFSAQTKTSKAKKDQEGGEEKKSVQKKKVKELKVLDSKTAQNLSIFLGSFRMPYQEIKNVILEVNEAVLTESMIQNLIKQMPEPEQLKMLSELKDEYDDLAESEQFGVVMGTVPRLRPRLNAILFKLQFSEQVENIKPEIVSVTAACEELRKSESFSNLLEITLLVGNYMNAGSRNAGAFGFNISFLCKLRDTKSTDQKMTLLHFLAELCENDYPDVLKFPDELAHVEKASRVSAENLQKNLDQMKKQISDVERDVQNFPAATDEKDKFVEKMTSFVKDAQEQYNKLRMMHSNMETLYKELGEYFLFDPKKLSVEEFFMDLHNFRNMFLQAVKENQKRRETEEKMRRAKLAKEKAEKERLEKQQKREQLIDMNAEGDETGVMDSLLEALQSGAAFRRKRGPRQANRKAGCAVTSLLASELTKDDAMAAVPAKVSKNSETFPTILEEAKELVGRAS

Regarding `C=CC(=O)Nc1ccccc1Nc1nc(Nc2ccc(N3CCN(CCOCCOCCOCCNC(=O)CCCC[C@@H]4SC[C@@H]5NC(=O)N[C@@H]54)CC3)cc2)ncc1Cl`, the outcome in [1], in test [2], in test [3], in test [4], in test [5] and in [6] was Active. The outcome in test [7], in test [8], in test [9], in test [10], in [11] and in test [12] was Active. The result in [13], in [14] and in test [15] was Active.
As for `COc1cc(O)c2c(c1)/C=C/C[C@H](O)[C@H](O)C(=O)/C=C\C[C@H](C)OC2=O`, the inhibition in [16] was -10%. For the same compound, the Activity in [17] was 2.5%.

For orientation: inhibition means the change of the read-out against control, counted positive when it falls.
